Only a selection was taken, and hits are over-represented in it overall.
PTEN del growth = suppresses growth of cells with PTEN deletion. HCT116 PTEN-null viability, CellTiter-Glo, 60 h; stronger effect = lower value. viability, % at 10 µM. 140,000 compounds, 1.2% hits. AID 827;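 active means viability at or below a set limit, 4 SD under the median of all tested compounds, cut at about 3.7% in these data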;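 further: PTEN knockout HCT116 line with beta catenin targeted HCT116 as companion control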
HCT116 bCat-KO = beta-catenin-lacking colon tumor cell growth suppression | HCT116 beta-catenin knockout viability, CellTiter-Glo, 60 h; stronger effect = lower value | AID 818 | viability, % at 10 µM | 140,000 compounds, 1.5% hits;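 active means viability at or under a set limit, the compound median less 4 SD, cut at about 6% in these data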;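 further: 0% = Hyamine 1622 control at 20 µM and 100% = untreated cell control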
HUVEC inhibit = human endothelial cell proliferation inhibition; HUVEC proliferation, CellTiter-Glo luminescence, 72 h; stronger effect = lower value; viability, % at 10 µM (by protocol); 86,000 compounds, 1.1% hits;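 active means viability at or below 30%; inactive means viability above 30%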;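 further: 100% = median luminescence of DMSO-only cell control wells on each plate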
H69AR growth 86K = growth inhibitors of human H69AR lung tumor cells; 85,000 compounds, 6% hits; H69AR lung tumor viability, ATP luminescence, 72 h; stronger effect = lower value; viability, % at 10 µM; AID 598;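 active means viability at or below 40%; inactive means viability above 40%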;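 further: multidrug resistant small cell line overexpressing MRP-1 efflux transporter; 100% = mean luminescence of untreated control wells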
Fibroblast inh = blocks proliferation of human lung fibroblasts. LL 47 human lung fibroblast viability, ATP luminescence; stronger effect = lower value. viability, % at 10 µM. AID 719. 85,000 compounds, 1.1% hits;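 active means viability at or below 50% in the single dose screen; inactive means viability above 50%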;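 further: compound exposure lasted 72 h before the ATP readout; 100% = median luminescence of untreated cell-only wells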
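Test system: LL 47 human lung fibroblasts; Quantity: 1,150 cells/well; Buffer or medium: IMEM plus 15% FBS; Dosing: tenfold compound dosing solution, DMSO at 0.1%; Timing: overnight cell rest, 72 h compound treatment at 37 °C; Detection: ATP-based CellTiter-Glo luminescent readout; Read-out basis: viability percentage against median untreated-cell control; Controls: cell-only wells, no compound.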
* hit, by the source's call; . = not tested or not shown.

SMILES | PTEN del growth | HCT116 bCat-KO | HUVEC inhibit | H69AR growth 86K | Fibroblast inh
Nc1ccc(-c2cc(-c3ccc(N)cc3)nc(-c3ccccc3)n2)cc1 | 93 | 92 | . | . | .
COC(C)(C)[C@H](O)COc1c2ccoc2cc2oc(=O)ccc12 | 0.7* | 0.6* | . | . | .
O=c1[nH]c(NCCCO)nc2c1C1(CCCC1)Cc1ccccc1-2 | 74 | 65 | 87 | 92 | 98
CCC1(C(=O)OC)NC(c2ccccc2OC)C2C(=O)N(C)C(=O)C21 (centres undefined) | 94 | 95 | 101 | 102 | 106
Cc1ccc(C=Nc2ccccc2C(N)=O)o1 | 93 | 96 | . | . | .
O=C(NO)c1ccc(C(=O)N(C2CCCCC2)C2CCCCC2)cc1 | 71 | 67 | 83 | 14* | 86
CN1CCN(/N=C/c2nc(-c3ccc(Cl)cc3)n3ccccc23)CC1 | 93 | 95 | . | . | .
Cc1cc(N/N=C/c2ccc(O)cc2O)nc(-c2ccccc2O)n1 | 2.7* | 5.9* | . | . | .
Cc1cc(O)c2c(-c3ccccc3)cc(=O)oc2c1 | 92 | 91 | 62 | 39* | 87
CCOc1ccc(N(CC(=O)Nc2ccccc2C)S(=O)(=O)c2c(C)noc2C)cc1 | 12 | 10 | 50 | 19* | 49*
Cc1c(C(=O)NC2CCCc3ccccc32)oc2ccc(S(=O)(=O)N3CCCCC3)cc12 (centres undefined) | 57 | 58 | . | . | .
CC1(C)CC(CC(=O)NC(=S)Nc2ccc([N+](=O)[O-])cc2)C(=O)O1 (centres undefined) | 77 | 89 | 83 | 88 | 100
CCCCS/C(=C(/C#N)C(N)=O)c1cc2c([nH]1)CCCC2 | 23 | 20 | 69 | 5.2* | 67
COC(=O)c1cc(=O)n(Cc2ccc(OC)c(OC)c2)c(=Nc2ccc(F)cc2)s1 | 2.0* | 2.0* | 17* | 1.9* | 12*
O=C(CN1CCc2ccccc21)NC(=O)NCc1ccco1 | 67 | 80 | . | . | .
COCC(C)n1c(C)cc(C(=O)COC(=O)c2c(NC(C)=O)sc(C)c2C)c1C (centres undefined) | . | . | 31 | 3.2* | 62
CCC(C)NC(=O)c1ccccc1NC(=O)COc1ccc(OC)cc1 (centres undefined) | 100 | 97 | 89 | 32* | 84
CCOC(=O)C1(C(=O)OCC)C(c2ccccc2)CC(O)N1C(C)=O (centres undefined) | . | . | 109 | 89 | 113
COc1ccc(/C=N/NC(=O)c2c(-c3ccccc3)noc2C)cc1 | 96 | 105 | . | . | .
CCc1nc(SCC(=O)NCc2ccccc2)c2c(=O)n(C)c(=O)n(C)c2n1 | 84 | 95 | 87 | 27* | 94
CCOC(=O)N1CCN(S(=O)(=O)c2ccc(C(=O)Nc3nc4ccc(F)cc4s3)cc2)CC1 | 69 | 38 | 47 | 23* | 29*
COc1ccc(-c2nnnn2-c2ccccc2OC)cc1 | 42 | 43 | 72 | 22* | 82
Cc1ccc(S(=O)(=O)c2nc(-c3ccc(F)cc3)oc2SCC(=O)NCC2CCCO2)cc1 (centres undefined) | 25 | 38 | 71 | 28* | 62
Cc1ccc(Nc2nc(N)nc(CSc3nccn3C)n2)c(C)c1 | 101 | 92 | 97 | 79 | 98
Cn1c(=N)n(CC(O)c2cccc3ccccc23)c2ccccc21 (centres undefined) | 32 | 29 | 88 | 26* | 84
SMILES | PTEN del growth | HCT116 bCat-KO | HUVEC inhibit | H69AR growth 86K | Fibroblast inh
COc1cc(N(C(=O)Cc2cccs2)C(C(=O)NC2CCCCC2)c2ccc(C)cc2)ccc1-n1cnnn1 (centres undefined) | 1.4* | 15 | . | . | .
Nc1nc(N2CCCCC2)nc(N2CCCCC2)n1 | 97 | 91 | 97 | 98 | 95
CCN(CC)c1ccc(NC(=O)CC2Oc3ccccc3NC2=O)c(C)c1 (centres undefined) | 65 | 71 | 78 | 25* | 87
Cc1cccc(OCC(=O)O/N=C(\N)c2ccccn2)c1C | 94 | 100 | 104 | 102 | 105
O=[N+]([O-])c1ccc(Oc2cccc(Br)c2)c2ccncc12 | 9 | 13 | 77 | 18* | 84
COc1ccccc1/C=C1\S/C(=N/NC(=O)c2cccc(Br)c2)NC1=O | 75 | 61 | . | . | .
Nc1c2c(nc3ccc(Br)cc13)N(c1ccccc1)CC2 | 63 | 76 | 78 | 32* | 94

Screening data from PubChem.
